This passage reports IC50, inhibition and Activity results from ChEMBL document CHEMBL4257549, “Design, synthesis and biological evaluation of benzimidazole-rhodanine conjugates as potent topoisomerase II inhibitors” (Medchemcomm, 2018).

In one assay the test system is HL-60. The assay is described as follows: Cytotoxicity against human HL60 cells after 48 hrs by MTT assay. It counts as functional, cell-based. Particulars: HL-60, 48 h. Summed up: (§1)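 Cells seeded at 5000 per well, left overnight, then exposed to compound at 0–50 μM for 48 h. MTT (20 μL of 2.5 mg mL−1) added for a further 4 h at 37 °C, formazan dissolved in DMSO, absorbance read at 570 nm. Quadruplicate wells, N > 2 determinations, mean IC50 taken as the concentration reducing cell number to 50%.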
A general note: Tetrazolium dyes change colour on reduction, which living cells bring about.

For a further assay, the system named is A549. The assay is described as follows: Cytotoxicity against human A549 cells after 48 hrs by MTT assay. Format: functional, cell-based. Particulars: A549, 48 h. Summed up:
as §1

Another assay deals with Raji. As to the kind of experiment: Cytotoxicity against human Raji cells after 48 hrs by MTT assay. It counts as functional, cell-based. In short, it runs like this:
as §1

Assay [1] is filed under the species Homo sapiens. The assay is described as follows: Inhibition of human topoisomerase 2-mediated pBR322 DNA relaxation at 100 uM after 30 mins by agarose gel electrophoresis.
For assay [2], the species on record is Homo sapiens. As to the kind of experiment: Poison activity at human topoisomerase 2 assessed as transformation of supercoiled pBR322 DNA to linear pBR322 DNA at 100 uM after 6 mins by agarose gel electrophoresis.
Another assay concerns HeLa. The assay is described as follows: Cytotoxicity against human HeLa cells after 48 hrs by MTT assay. Format: functional, cell-based. Summed up: as §1
For assay [3], the species on record is Homo sapiens. As to the kind of experiment: Inhibition of human topoisomerase 2-mediated pBR322 DNA relaxation at 20 uM after 30 mins by agarose gel electrophoresis.
Another assay concerns PC-3. The assay is described as follows: Cytotoxicity against human PC3 cells after 48 hrs by MTT assay. Format: functional, cell-based. Particulars: PC-3, 48 h. Summed up:
as §1

For a further assay, the system named is MDA-MB-231. As to the kind of experiment: Cytotoxicity against human MDA-MB-231 cells after 48 hrs by MTT assay. Particulars: MDA-MB-231, 48 h. It counts as functional, cell-based. In short, it runs like this:
as §1

Assay [4] deals with DNA. The assay is described as follows: Induction of Escherichia coli pBR322 DNA intercalation assessed as transformation of topoisomerase1-relaxed pBR322 DNA in to supercoiled DNA at 5 uM preincubated for 10 mins followed by topoisomerase-1 addition and measured after 30 mins by agarose gel electrophoresis method. It counts as nucleic-acid assay. Summed up:
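0.1 μg relaxed DNA incubated with compound 10 min at room temperature, then Topo I (1 U) added, 37 °C for 30 min. Stopped with phenol-chloroform and SDS/EDTA. Products resolved on agarose gel in TAE and imaged under UV.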

Assay [5] has as its target T1, DNA topoisomerase 1 (Homo sapiens) (UniProt P11387).
T1 sequence (whole entry): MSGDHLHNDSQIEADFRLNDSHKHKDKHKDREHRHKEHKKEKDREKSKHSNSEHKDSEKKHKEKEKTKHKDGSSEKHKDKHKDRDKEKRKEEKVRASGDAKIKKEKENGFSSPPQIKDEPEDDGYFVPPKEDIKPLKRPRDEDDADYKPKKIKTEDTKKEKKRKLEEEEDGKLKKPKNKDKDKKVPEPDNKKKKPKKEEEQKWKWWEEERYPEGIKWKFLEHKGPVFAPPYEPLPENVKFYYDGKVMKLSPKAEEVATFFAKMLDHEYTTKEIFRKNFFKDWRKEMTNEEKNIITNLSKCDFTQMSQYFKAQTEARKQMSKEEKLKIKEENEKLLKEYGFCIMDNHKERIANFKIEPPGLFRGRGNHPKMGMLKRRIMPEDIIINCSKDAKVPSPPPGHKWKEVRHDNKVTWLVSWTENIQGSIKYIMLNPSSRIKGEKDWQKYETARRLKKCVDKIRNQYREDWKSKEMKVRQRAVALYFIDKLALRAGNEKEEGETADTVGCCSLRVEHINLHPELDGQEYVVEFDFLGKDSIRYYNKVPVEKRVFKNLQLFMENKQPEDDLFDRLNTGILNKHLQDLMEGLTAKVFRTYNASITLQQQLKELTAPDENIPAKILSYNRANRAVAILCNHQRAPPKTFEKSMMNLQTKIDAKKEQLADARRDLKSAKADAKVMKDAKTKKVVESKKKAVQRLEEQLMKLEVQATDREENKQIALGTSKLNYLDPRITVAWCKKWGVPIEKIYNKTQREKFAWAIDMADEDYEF
As to the kind of experiment: Inhibition of topoisomerase 1 (unknown origin)-mediated pBR322 DNA relaxation at 50 uM after 30 mins by agarose gel electrophoresis. Summed up: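 Topo I relaxation of pBR322 with compound at 30 min, 37 °C, camptothecin positive control. Stopped with SDS/bromophenol blue/glycerol dye, run on 1% agarose in TAE for 1.5 h, Ged Red stained, UV visualized.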

For assay [6], the species on record is Homo sapiens. The assay is described as follows: Poison activity at human topoisomerase 2 assessed as […] at 50 uM after 6 mins by agarose gel electrophoresis.
In assay [7] the test system is DNA. As to the kind of experiment: Induction of Escherichia coli pBR322 DNA intercalation assessed as transformation of topoisomerase1-relaxed pBR322 DNA in to supercoiled DNA at 50 uM preincubated for 10 mins followed by topoisomerase-1 addition and measured after 30 mins by agarose gel electrophoresis method. It counts as nucleic-acid assay. Summed up: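 Unwinding: pBR322 first relaxed by Topo I in buffer (50 mM Tris-HCl pH 7.5, 50 mM KCl, 10 mM MgCl2, 0.5 mM DTT, 0.1 mM EDTA, 30 μg/mL BSA). 0.1 μg relaxed DNA preincubated with compound 10 min at room temperature, then Topo I (1 U) added, 30 min at 37 °C. Phenol-chloroform stop, SDS/EDTA added, agarose electrophoresis in TAE, UV imaging.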

The species entered for assay [8] is Homo sapiens. As to the kind of experiment: Inhibition of human topoisomerase 2-mediated pBR322 DNA relaxation at 10 uM after 30 mins by agarose gel electrophoresis.
Assay [9] is filed under the species Homo sapiens. As to the kind of experiment: Inhibition of catalytic activity of human topoisomerase 2 assessed as decrease in levels of linear pBR322 DNA trapped by etoposide at 50 uM after 6 mins by agarose gel electrophoresis.

Each structure is given as a SMILES string. Activity calls are given as the source filed them. The rule behind the calls is not given here.

Regarding `COc1cc([C@@H]2c3cc4c(cc3[C@@H](O[C@@H]3O[C@@H]5CO[C@@H](C)O[C@H]5[C@H](O)[C@H]3O)[C@H]3COC(=O)[C@H]23)OCO4)cc(OC)c1O` [ETOPOSIDE], the IC50 in the assay on HL-60 turned out to be 0.58 µM; in the assay with A549 it was 2.46 µM; in the assay with Raji it was 1.21 µM; in the assay with HeLa, 28.6 µM; in the assay with PC-3, 13.2 µM; in the assay with MDA-MB-231 it was 30.3 µM. Also, the inhibition result in the assay filed under Homo sapiens [1] and in the assay filed under Homo sapiens [3] was “Active” in each case. For the same compound, in the assay filed under Homo sapiens [2], the result was Active.
With `CC[n+]1c(-c2ccccc2)c2cc(N)ccc2c2ccc(N)cc21`, in the assay on DNA [4], the outcome was Active.
As for `O=C(O)CN1C(=O)/C(=C/c2nc3ccccc3n2Cc2ccccc2F)SC1=S`, the IC50 with HL-60 turned out to be 0.21 µM; with A549, 2.67 µM; in the assay with Raji it was 1.23 µM; in the assay with HeLa it was 0.64 µM; in the assay with PC-3, 1.86 µM; in the assay with MDA-MB-231 it was 0.33 µM. Moreover, the inhibition entry in [5] is “inactive”. Also, the outcome in the assay listed under Homo sapiens [6] and in the assay with DNA [7] was inactive. Also, the inhibition entry in the assay filed under Homo sapiens [8], in the assay filed under Homo sapiens [3] and in the assay listed under Homo sapiens [9] was “Active” throughout.
For `Cc1ccc(Cn2c(/C=C3\SC(=S)N(CC(=O)O)C3=O)nc3ccccc32)cc1`, the IC50 with HL-60 worked out at 0.54 µM; with A549 it was 3.22 µM; in the assay on Raji, 0.96 µM; in the assay with HeLa it was 1.28 µM; with PC-3, 2.64 µM; with MDA-MB-231 it was 1.04 µM. Further, the inhibition result in [5] is “inactive”. Moreover, the outcome in the assay listed under Homo sapiens [6] and in the assay with DNA [7] was inactive. Further, the inhibition entry in the assay filed under Homo sapiens [8], in the assay listed under Homo sapiens [3] and in the assay filed under Homo sapiens [9] was “Active” in each case.

By IC50 is commonly meant the concentration at which inhibition is half-maximal.
